Test results as given in ChEMBL document CHEMBL1154683, “Bis(dialkylaminethiocarbonyl)disulfides as potent and selective monoglyceride lipase inhibitors” (J Med Chem, 2009).
Changes are numbered by the printed parent chain. Active and inactive are the calls of the source. The calls are words filed in the database; no cut-off is given here.

Tests used:
[1] = biological target: T1, Monoglyceride lipase (Homo sapiens) (UniProt Q99685); test: Inhibition of human MGL activity using [3H]2-oleoylglycerol substrate at 10 uM by liquid scintillation counting
T1 sequence (whole entry): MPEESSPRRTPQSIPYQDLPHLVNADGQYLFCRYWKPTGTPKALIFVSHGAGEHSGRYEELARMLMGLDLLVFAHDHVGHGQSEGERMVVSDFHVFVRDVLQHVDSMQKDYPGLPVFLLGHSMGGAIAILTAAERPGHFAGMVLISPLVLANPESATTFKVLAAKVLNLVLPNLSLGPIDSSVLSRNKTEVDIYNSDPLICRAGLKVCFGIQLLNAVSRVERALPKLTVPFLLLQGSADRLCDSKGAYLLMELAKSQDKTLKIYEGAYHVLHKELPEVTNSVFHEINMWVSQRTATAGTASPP
How it was run: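 Single-point screen on recombinant human MGL at 10 μM, with a parallel screen at 100 μM.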

Monoglyceride lipase [2] = biological target: T2, Monoglyceride lipase (Homo sapiens, UniProt Q99685); test: Inhibition of human MGL activity using [3H]2-oleoylglycerol substrate by liquid scintillation counting
T2 sequence (Q99685 whole entry): T1 sequence (whole entry)
How it was run: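 Recombinant human MGL was used, and inhibition was expressed as pIC50.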

[3] = biological target: T3, Fatty-acid amide hydrolase 1 (Homo sapiens, UniProt O00519); test: Inhibition of human recombinant FAAH-maltose binding protein
T3 sequence (O00519 whole entry): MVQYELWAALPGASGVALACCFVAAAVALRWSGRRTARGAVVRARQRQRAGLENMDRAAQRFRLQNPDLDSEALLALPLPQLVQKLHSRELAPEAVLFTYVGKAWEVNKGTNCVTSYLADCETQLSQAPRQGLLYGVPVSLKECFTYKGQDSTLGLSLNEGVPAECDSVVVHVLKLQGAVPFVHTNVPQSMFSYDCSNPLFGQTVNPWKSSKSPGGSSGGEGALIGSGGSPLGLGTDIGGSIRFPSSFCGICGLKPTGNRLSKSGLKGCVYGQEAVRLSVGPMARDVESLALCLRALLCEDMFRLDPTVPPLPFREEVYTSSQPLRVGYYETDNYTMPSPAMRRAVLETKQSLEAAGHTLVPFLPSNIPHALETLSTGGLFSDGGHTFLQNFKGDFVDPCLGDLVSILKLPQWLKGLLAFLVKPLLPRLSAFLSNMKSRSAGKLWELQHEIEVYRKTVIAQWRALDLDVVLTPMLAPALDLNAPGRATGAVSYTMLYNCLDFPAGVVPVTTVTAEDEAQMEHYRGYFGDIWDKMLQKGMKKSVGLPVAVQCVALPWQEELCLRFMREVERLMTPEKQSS

Homo sapiens = species on record: Homo sapiens; test: Selectivity ratio for human MGL activity to human recombinant FAAH
[4] = biological target: T1, Monoglyceride lipase (Homo sapiens); test: Inhibition of human MGL activity using [3H]2-oleoylglycerol substrate at 10 nM measured upto 1 hr by high dilution reversibility assay
How it was run: (§1)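 Recombinant human MGL preincubated with inhibitor at 30, 10 or 3 μM, then diluted 300-fold before substrate addition, giving 100, 33.3 and 10 nM during the activity read. Activity was followed up to 1 h postdilution and compared with a DMSO-preincubated control.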

[5] = biological target: T1, Monoglyceride lipase (Homo sapiens); test: Inhibition of human MGL activity using [3H]2-oleoylglycerol substrate assessed as reversible enzyme activity in presence of 1,4-dithio-DL-threitol
How it was run: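 Recombinant human MGL incubated with inhibitor to allow disulfide bond formation. DTT (10^-2 M) was then added before substrate addition and the MGL activity read.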

Monoglyceride lipase [6] = biological target: Monoglyceride lipase (Homo sapiens, UniProt Q99685, C208A); test: Inhibition of human MGL C208A mutant using [3H]2-oleoylglycerol substrate
Monoglyceride lipase [7] = biological target: Monoglyceride lipase (Homo sapiens, UniProt Q99685, C242A); test: Inhibition of human MGL C242A mutant using [3H]2-oleoylglycerol substrate
[8] = system: T4, Monoglyceride lipase (Homo sapiens), Q99685 [C208A,C242A]; test: Inhibition of human MGL C208A/C242A double mutant using [3H]2-oleoylglycerol substrate
T4 sequence (whole entry): T1 sequence (whole entry) with C208A, C242A

[9] = biological target: T5, Aldehyde dehydrogenase, mitochondrial (Rattus norvegicus, UniProt P11884); test: Inhibition of recombinant rat ALDH activity in liver mitochondria
T5 sequence (P11884 whole entry): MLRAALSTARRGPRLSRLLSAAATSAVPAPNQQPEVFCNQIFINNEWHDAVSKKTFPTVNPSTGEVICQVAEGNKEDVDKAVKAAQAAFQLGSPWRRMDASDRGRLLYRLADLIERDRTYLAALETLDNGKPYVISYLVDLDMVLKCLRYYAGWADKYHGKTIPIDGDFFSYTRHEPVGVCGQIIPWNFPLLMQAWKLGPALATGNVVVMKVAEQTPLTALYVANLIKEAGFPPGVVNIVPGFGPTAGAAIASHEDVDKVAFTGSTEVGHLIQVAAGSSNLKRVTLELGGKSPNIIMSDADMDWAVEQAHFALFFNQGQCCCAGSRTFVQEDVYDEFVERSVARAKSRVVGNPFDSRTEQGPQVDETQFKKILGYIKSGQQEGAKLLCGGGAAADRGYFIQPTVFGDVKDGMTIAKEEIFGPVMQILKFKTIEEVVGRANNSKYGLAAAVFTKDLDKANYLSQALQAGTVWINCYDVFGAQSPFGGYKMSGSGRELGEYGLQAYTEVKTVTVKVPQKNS

[10] = biological target: T1, Monoglyceride lipase (Homo sapiens); test: Inhibition of human MGL activity using [3H]2-oleoylglycerol substrate at 100 nM measured upto 1 hr by high dilution reversibility assay; how it was run: as §1
[11] = biological target: T1, Monoglyceride lipase (Homo sapiens); test: Inhibition of human MGL activity using [3H]2-oleoylglycerol substrate at 33.3 nM measured upto 1 hr by high dilution reversibility assay; how it was run: as §1

Sequence of Monoglyceride lipase (Homo sapiens, UniProt Q99685, C208A) (Q99685 whole entry C208A): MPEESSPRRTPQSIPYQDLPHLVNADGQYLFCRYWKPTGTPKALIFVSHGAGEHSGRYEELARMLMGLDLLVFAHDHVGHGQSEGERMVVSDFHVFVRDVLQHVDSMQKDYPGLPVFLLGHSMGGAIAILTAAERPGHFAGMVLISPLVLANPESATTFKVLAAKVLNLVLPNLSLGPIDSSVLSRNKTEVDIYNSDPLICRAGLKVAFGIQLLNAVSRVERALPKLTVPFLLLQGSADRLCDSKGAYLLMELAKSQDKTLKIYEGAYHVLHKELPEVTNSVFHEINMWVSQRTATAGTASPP
Sequence of Monoglyceride lipase (Homo sapiens, UniProt Q99685, C242A) (Q99685 whole entry C242A): as the sequence (Q99685 whole entry C208A) above, with A208C, C242A counted along it

Compound	inhibition [1] [%]	IC50 (Monoglyceride lipase [2]) [µM]	IC50 [3] [µM]	also measured
CCN(CC)C(=S)CSC(=S)N(CC)CC [(DIETHYLTHIOCARBAMOYL)METHYLENE DIETHYLCARBAMODITHIOATE]	> 50	19.1	> 1000	–
CN(C(=S)SSC(=S)N(C)c1ccccc1)c1ccccc1	> 50	0.741	33.9	–
CCN(CC)C(=S)SCSC(=S)N(CC)CC	> 50	20.9	> 1000	–
CCN(CC)C(=S)SC [METHYLDIETHYL CARBAMODITHIOATE]	–	> 1000	> 1000	–
CCCCC/C=C\C/C=C\C/C=C\C/C=C\CCCC(=O)C(F)(F)F [ARACHIDONYL TRIFLUOROMETHYLKETONE]	–	6.46	0.0123	Selectivity ratio (Homo sapiens): 0.002
O=C(CSC(=S)N1CCOCC1)N1CCOCC1	> 50	219	> 1000	–
CCN(Cc1ccccc1)C(=S)SSC(=S)N(CC)Cc1ccccc1	> 50	4.07	> 1000	–
CCCCCCCCCCCCCCCCN(CC)C(=S)SSC(=S)N(CC)CCCCCCCCCCCCCC	> 50	10.5	> 1000	–
S=C(SSC(=S)N1CCCc2ccccc21)N1CCCc2ccccc21	> 50	0.741	> 1000	–
S=C(SSC(=S)N1CCCC1)N1CCCC1 [BIS(PYRROLIDINYLTHIOCARBONYL)DISULFIDE]	> 50	0.912	> 1000	–
CSC(=S)N1CCOCC1	> 50	> 1000	> 1000	–
S=C(SSC(=S)N1CCOCC1)N1CCOCC1	> 50	0.219	79.4	–
CC1CCN(C(=S)SSC(=S)N2CCC(C)CC2)CC1	> 50	0.269	> 1000	–
S=C(SSC(=S)N1CCN(c2ccccc2)CC1)N1CCN(c2ccccc2)CC1	> 50	0.49	135	–
S=C(SSC(=S)N1CCSCC1)N1CCSCC1	> 50	0.316	25.1	–
S=C(SSC(=S)N1CCc2ccccc2C1)N1CCc2ccccc2C1	> 50	0.347	> 1000	–
S=C(SSC(=S)N1CCC(Cc2ccccc2)CC1)N1CCC(Cc2ccccc2)CC1	> 50	6.92	> 1000	–
S=C(SSC(=S)N1CCCCC1)N1CCCCC1 [BIS(PIPERIDINYLTHIOCARBONYL)DISULFIDE]	> 50	0.316	> 1000	–
CN(C)C(=O)n1nnnc1Cc1ccc(-c2ccccc2)cc1	–	0.055	–	–
CCN(CC)SSN(CC)CC	> 50	7.94	> 1000	–
S=C(SSC(=S)N1CCCCCC1)N1CCCCCC1	> 50	0.813	> 1000	–

Compound	inhibition [1] [%]	IC50 (Monoglyceride lipase [2]) [µM]	IC50 [3] [µM]	also measured
O=C(Nc1cccc(-c2ccccc2)c1)OC1CCCCC1	–	10	5.75	Selectivity ratio (Homo sapiens): 0.57
CN(C)C(=S)SC(=S)N1CCOCC1	> 50	6.46	> 1000	–
S=C(CSC(=S)N1CCOCC1)N1CCOCC1	> 50	15.5	> 1000	–
CCN(CC)C(=S)SSC(=S)N(CC)CC	> 50	1.26	363	–
S=C(SSC(=S)N1CCN(Cc2ccccc2)CC1)N1CCN(Cc2ccccc2)CC1	> 50	5.01	170	–
S=C(SSC(=S)N(Cc1ccccc1)Cc1ccccc1)N(Cc1ccccc1)Cc1ccccc1 [BIS(DIBENZYLAMINETHIOCARBONYL)DISULFIDE]	> 50	9.55	> 1000	–
CCN(CC)C(=O)CSC(=S)N(CC)CC [(DIETHYLCARBAMOYL)METHYLENE DIETHYLCARBAMODITHIOATE]	> 50	631	> 1000	–
CN(C)C(=S)SC(=S)N(C)C [BIS(DIMETHYLAMINETHIOCARBONYL)MONOSULFIDE]	> 50	12.3	> 1000	–
C1CN(SSN2CCOCC2)CCO1 [DITHIODIMORPHOLINE]	> 50	11.2	> 1000	–
COc1nn(-c2ccc(NC(=O)OCc3ccccc3)c(C)c2)c(=O)o1	–	0.0204	0.0776	Selectivity ratio (Homo sapiens): 3
CN(C)C(=S)SSC(=S)N(C)C [THIRAM]	> 50	0.977	44.7	Selectivity ratio (Homo sapiens): 45
CN(C(=S)SSC(=S)N(C)C1CCCCC1)C1CCCCC1	> 50	0.141	4.79	–
CN1CCN(C(=S)SCSC(=S)N2CCN(C)CC2)CC1	> 50	95.5	> 1000	–
CCCCC/C=C\C/C=C\C/C=C\C/C=C\CCCCN1C(=O)CCC1=O	–	1.12	2.19	Selectivity ratio (Homo sapiens): 1.95
S=C(SCSC(=S)N1CCOCC1)N1CCOCC1	> 50	102	> 1000	–
C1CCN(SSN2CCCCC2)CC1	> 50	9.55	> 1000	–
CN1CCN(C(=S)SSC(=S)N2CCN(C)CC2)CC1	> 50	0.11	200	Activity [4]: Active; Activity [5]: Active; IC50 (Monoglyceride lipase [6]): 8.32 µM; IC50 (Monoglyceride lipase [7]): 0.302 µM; Activity [8]: inactive; IC50 [9]: 15.8 µM; Activity [10]: Active; Activity [11]: Active
CC1CCCC(C)N1C(=S)SSC(=S)N1C(C)CCCC1C (centres undefined)	> 50	0.479	> 1000	–
CN(Cc1ccccc1)C(=S)SSC(=S)N(C)Cc1ccccc1	> 50	0.437	> 1000	–
S=C(SSC(=S)N1CCN(C2CCCCC2)CC1)N1CCN(C2CCCCC2)CC1	> 50	0.166	> 1000	–
